Laboratory results as given in ChEMBL document CHEMBL1140313, “Potent inhibitors of subgenomic hepatitis C virus RNA replication through optimization of indole-N-acetamide allosteric inhibitors of the viral NS5B polymerase” (J Med Chem, 2005).

What was measured:
Huh-7 [1] = test: Effective concentration required to inhibit replication of subgenomic HCV RNA in HUH-7 cells in the presence of 10% fetal calf serum; assay type: functional, cell-based; conditions: Homo sapiens
Procedure, shortened: (§1)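 Subgenomic HCV replicon in HUH-7 cells, run in medium with 10% fetal calf serum (a modification of Bartenschlager's method). EC50 was determined only for compounds giving >50% inhibition in an initial screen at a fixed 5 μM. Values are the arithmetic mean ± half-range or standard error of at least two independent determinations, or from a single experiment where noted.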

[2] = target: T1, RNA-directed RNA polymerase (Hepacivirus hominis, UniProt O39930); test: Inhibitory activity against by hepatitis C virus NS5B polymerase
Procedure, shortened: (§2)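 Purified ΔC55 NS5B polymerase assayed with heterogenic template RNA. IC50 values come from a single experiment or are arithmetic means of multiple experiments, as footnoted; some were measured in duplicate.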

Huh-7 [3] = test: Effective concentration required to inhibit replication of subgenomic HCV RNA in HUH-7 cells; assay type: functional, cell-based; conditions: Homo sapiens; procedure, shortened: as §1
[4] = target: T2, pregnane X receptor (PXR, NR1I2) (Homo sapiens, UniProt O75469); test: Inhibition of pregnane X receptor mediated activation of alkaline phosphatase reporter gene at 10 uM; assay type: functional
T2 sequence (O75469 whole entry): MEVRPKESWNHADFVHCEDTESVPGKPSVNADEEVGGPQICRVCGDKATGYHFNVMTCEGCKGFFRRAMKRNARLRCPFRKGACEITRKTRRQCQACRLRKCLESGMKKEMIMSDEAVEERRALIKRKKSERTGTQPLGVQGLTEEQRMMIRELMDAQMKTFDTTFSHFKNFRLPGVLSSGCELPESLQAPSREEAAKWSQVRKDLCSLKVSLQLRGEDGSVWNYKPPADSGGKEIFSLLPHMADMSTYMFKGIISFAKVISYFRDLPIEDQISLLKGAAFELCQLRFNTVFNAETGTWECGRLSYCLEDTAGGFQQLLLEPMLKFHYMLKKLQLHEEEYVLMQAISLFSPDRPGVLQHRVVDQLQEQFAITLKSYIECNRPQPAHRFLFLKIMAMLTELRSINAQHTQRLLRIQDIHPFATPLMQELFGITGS
Procedure, shortened: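 HepG2 cells were cotransfected with a human PXR expression vector and a secreted alkaline phosphatase (SEAP) reporter driven by a synthetic PXR-responsive element. Cells were incubated 48 h with or without test compound, and SEAP activity was read with a commercial detection kit.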

[5] = target: T1, RNA-directed RNA polymerase; test: Inhibitory activity against hepatitis C virus NS5B polymerase enzyme; Range=6-9 nM; procedure, shortened: as §2
Huh-7 [6] = test: Effective concentration required to inhibit replication of subgenomic HCV RNA in HUH-7 cells in the presence of 50% normal human serum; assay type: functional, cell-based
Procedure, shortened: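 Subgenomic HCV replicon in HUH-7 cells run under high-serum conditions with 50% normal human serum in place of 10% fetal calf serum. EC50 values are the arithmetic mean ± half-range or standard error of at least two independent determinations.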

T1 sequence (O39930 whole entry): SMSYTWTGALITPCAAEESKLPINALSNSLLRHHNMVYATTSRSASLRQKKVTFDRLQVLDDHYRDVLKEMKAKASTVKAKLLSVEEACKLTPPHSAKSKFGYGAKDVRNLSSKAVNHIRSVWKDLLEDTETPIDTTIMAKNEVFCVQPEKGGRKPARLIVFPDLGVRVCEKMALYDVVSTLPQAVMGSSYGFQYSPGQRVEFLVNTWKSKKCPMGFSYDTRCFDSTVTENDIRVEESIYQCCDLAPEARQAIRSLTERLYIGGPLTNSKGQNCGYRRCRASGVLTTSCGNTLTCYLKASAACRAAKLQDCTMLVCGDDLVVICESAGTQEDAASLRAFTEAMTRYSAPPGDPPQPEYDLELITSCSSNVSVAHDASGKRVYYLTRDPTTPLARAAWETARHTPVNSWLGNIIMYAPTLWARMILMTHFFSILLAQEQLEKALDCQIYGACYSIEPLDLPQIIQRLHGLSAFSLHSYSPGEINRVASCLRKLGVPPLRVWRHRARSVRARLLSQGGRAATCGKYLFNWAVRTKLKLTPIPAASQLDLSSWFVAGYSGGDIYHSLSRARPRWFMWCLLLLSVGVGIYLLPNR

EC50 (Huh-7 [1])	IC50 [2]	EC50 (Huh-7 [3])	SMILES	also measured
1500 nM			CN(C)C(=O)Cn1c(-c2ccccc2)c(C2CCCCC2)c2ccc(C(=O)O)cc21	
	71 nM	700 nM	CN(C)C1CCN(C(=O)Cn2c(-c3ccccc3)c(C3CCCCC3)c3ccc(C(=O)O)cc32)C1 (configuration not stated)	
			CN1CCCC(CN(C)C(=O)Cn2c(-c3cccc(F)c3)c(C3CCCCC3)c3ccc(C(=O)O)cc32)C1 (configuration not stated)	inhibition at 10 µM [4]: 72%
	47 nM	400 nM	CN1CCCC(CN(C)C(=O)Cn2c(-c3ccccc3)c(C3CCCC3)c3ccc(C(=O)O)cc32)C1 (configuration not stated)	
300 nM	41 nM		CN(C)C1CCN(C(=O)Cn2c(-c3ccccc3)c(C3CCCCC3)c3ccc(C(=O)O)cc32)CC1	inhibition at 10 µM [4]: 14%
2800 nM	49 nM		C=Cc1c(C2CCCCC2)c2ccc(C(=O)O)cc2n1CC(=O)N1CCC(N(C)C)CC1	
	244 nM	5000 nM	CN(C)C1CCN(C(=O)Cn2c(-c3ccccc3)c(C3CCCCC3)c3cc(C(=O)O)ccc32)C1 (configuration not stated)	
	68 nM	800 nM	CN1CCN(C(=O)Cn2c(-c3ccccc3)c(C3CCCC3)c3ccc(C(=O)O)cc32)CC1	
3300 nM	147 nM		CN(C)Cc1cccc(-c2c(C3CCCCC3)c3ccc(C(=O)O)cc3n2CC(=O)N(C)C)c1	
	39 nM	500 nM	CN1CCN(C(=O)Cn2c(-c3ccccc3)c(C3CCCCC3)c3ccc(C(=O)O)cc32)CC1	
144 nM			CCN(CC)C1CCN(C(=O)Cn2c(-c3ccc(OC)cc3)c(C3CCCCC3)c3ccc(C(=O)O)cc32)CC1	IC50 [5]: 9 nM; EC50 (Huh-7 [6]): 422 nM
	12 nM	300 nM	CN1CCN(C(=O)Cn2c(-c3ccc(Cl)cc3)c(C3CCCCC3)c3ccc(C(=O)O)cc32)CC1	
		> 5000 nM	O=C(O)c1ccc2c(c1)c(C1CCCCC1)c(-c1ccccc1)n2CC(=O)N1CCS(=O)(=O)CC1	
			CN(C)C1CCN(C(=O)Cn2c(-c3ccc(Cl)cc3)c(C3CCCCC3)c3ccc(C(=O)O)cc32)CC1	inhibition at 10 µM [4]: 15%
158 nM			COc1ccc(-c2c(C3CCCCC3)c3ccc(C(=O)O)cc3n2CC(=O)N2CCC(N(C)C)CC2)cc1	IC50 [5]: 9 nM; EC50 (Huh-7 [6]): 677 nM
800 nM	31 nM		CN(C)C(=O)Cn1c(-c2ccoc2)c(C2CCCCC2)c2ccc(C(=O)O)cc21	
	11 nM	900 nM	CC(C)N(C)C(=O)Cn1c(-c2ccc(Cl)cc2)c(C2CCCCC2)c2ccc(C(=O)O)cc21	
	78 nM	1500 nM	CN(C)C1CCN(C(=O)Cn2c(-c3ccccc3)c(C3CCCC3)c3ccc(C(=O)O)cc32)C1 (configuration not stated)	
	17 nM	1100 nM	CN(C)C(=O)CN(C)C(=O)Cn1c(-c2ccc(Cl)cc2)c(C2CCCCC2)c2ccc(C(=O)O)cc21	
	7 nM	500 nM	CS(=O)(=O)N1CCN(C(=O)Cn2c(-c3ccc(Cl)cc3)c(C3CCCCC3)c3ccc(C(=O)O)cc32)CC1	
	283 nM		CCc1c(C2CCCCC2)c2ccc(C(=O)O)cc2n1CC(=O)N1CCC(N(C)C)CC1	
		> 5000 nM	CN(C)C(=O)CN(C)C(=O)Cn1c(-c2ccccc2)c(C2CCCC2)c2ccc(C(=O)O)cc21	
	62 nM	1600 nM	CC(C)N(C)C(=O)Cn1c(-c2ccccc2)c(C2CCCCC2)c2ccc(C(=O)O)cc21	
	448 nM	3500 nM	CN1CCN(C(=O)Cn2c(-c3ccccc3)c(C3CCCCC3)c3cc(C(=O)O)ccc32)CC1	
400 nM	18 nM		CN(C)C1CCN(C(=O)Cn2c(C3=CCCCC3)c(C3CCCCC3)c3ccc(C(=O)O)cc32)CC1	
		> 5000 nM	CC(C)N(C)C(=O)Cn1c(-c2ccccc2)c(C2CCCCC2)c2cc(C(=O)O)ccc21	
	19 nM	900 nM	CS(=O)(=O)N1CCN(C(=O)Cn2c(-c3ccccc3)c(C3CCCCC3)c3ccc(C(=O)O)cc32)CC1	

EC50 (Huh-7 [1])	IC50 [2]	EC50 (Huh-7 [3])	SMILES	also measured
199 nM			O=C(O)c1ccc2c(C3CCCCC3)c(-c3ccoc3)n(CC(=O)N3CCC(N4CCC4)CC3)c2c1	IC50 [5]: 9 nM; EC50 (Huh-7 [6]): 633 nM
	8 nM	1400 nM	O=C(Cn1c(-c2ccc(Cl)cc2)c(C2CCCCC2)c2ccc(C(=O)O)cc21)NCC1CC1	
1100 nM	78 nM		CC(C)N(C)Cc1cccc(-c2c(C3CCCCC3)c3ccc(C(=O)O)cc3n2CC(=O)N(C)C)c1	
	11 nM	900 nM	O=C(O)c1ccc2c(C3CCCCC3)c(-c3ccc(Cl)cc3)n(CC(=O)N3CCS(=O)(=O)CC3)c2c1	
13000 nM	332 nM		CN(C)C(=O)Cn1c(-c2cccnc2)c(C2CCCCC2)c2ccc(C(=O)O)cc21	
17600 nM	920 nM		CN(C)Cc1ccc(-c2c(C3CCCCC3)c3ccc(C(=O)O)cc3n2CC(=O)N(C)C)cc1	
	63 nM	1300 nM	O=C(Cn1c(-c2ccccc2)c(C2CCCCC2)c2ccc(C(=O)O)cc21)NCC1CC1	
		> 5000 nM	CN1CCCC(CN(C)C(=O)Cn2c(-c3ccccc3)c(C3CCCCC3)c3cc(C(=O)O)ccc32)C1 (configuration not stated)	
4000 nM	72 nM		CN(C)C1CCN(C(=O)Cn2c(C3CCCCC3)c(C3CCCCC3)c3ccc(C(=O)O)cc32)CC1	
600 nM	18 nM		CN(C)C(=O)Cn1c(-c2cccc(CN3CCCC(F)(F)C3)c2)c(C2CCCCC2)c2ccc(C(=O)O)cc21	
		> 5000 nM	O=C(O)c1ccc2c(C3CCCC3)c(-c3ccccc3)n(CC(=O)N3CCS(=O)(=O)CC3)c2c1	
	98 nM	1900 nM	CN(C)C(=O)CN(C)C(=O)Cn1c(-c2ccccc2)c(C2CCCCC2)c2ccc(C(=O)O)cc21	
			CN(C)C1CCN(C(=O)Cn2c(-c3cccc(F)c3)c(C3CCCCC3)c3ccc(C(=O)O)cc32)CC1	inhibition at 10 µM [4]: 10%
152 nM			CCN(CC)CC1CN(C(=O)Cn2c(-c3ccc(OC)cc3)c(C3CCCCC3)c3ccc(C(=O)O)cc32)CCO1 (configuration not stated)	IC50 [5]: 9 nM; EC50 (Huh-7 [6]): 376 nM
		> 5000 nM	CC(C)N(C)C(=O)Cn1c(-c2ccccc2)c(C2CCCC2)c2ccc(C(=O)O)cc21	
6700 nM	134 nM		CN(C)C(=O)Cn1c(-c2ccncc2)c(C2CCCCC2)c2ccc(C(=O)O)cc21	
	228 nM		C#Cc1c(C2CCCCC2)c2ccc(C(=O)O)cc2n1CC(=O)N1CCC(N(C)C)CC1	
		> 5000 nM	CN(C)C(=O)CN(C)C(=O)Cn1c(-c2ccccc2)c(C2CCCCC2)c2cc(C(=O)O)ccc21	
	43 nM	1600 nM	O=C(O)c1ccc2c(C3CCCCC3)c(-c3ccccc3)n(CC(=O)N3CCS(=O)(=O)CC3)c2c1	
	12 nM	300 nM	CN1CCCC(CN(C)C(=O)Cn2c(-c3ccc(Cl)cc3)c(C3CCCCC3)c3ccc(C(=O)O)cc32)C1 (configuration not stated)	inhibition at 10 µM [4]: 92%
		> 5000 nM	O=C(Cn1c(-c2ccccc2)c(C2CCCCC2)c2cc(C(=O)O)ccc21)NCC1CC1	
2700 nM	78 nM		CN(C)Cc1cc(-c2c(C3CCCCC3)c3ccc(C(=O)O)cc3n2CC(=O)N(C)C)ccc1Cl	
		> 5000 nM	CS(=O)(=O)N1CCN(C(=O)Cn2c(-c3ccccc3)c(C3CCCC3)c3ccc(C(=O)O)cc32)CC1	
		> 5000 nM	CS(=O)(=O)N1CCN(C(=O)Cn2c(-c3ccccc3)c(C3CCCCC3)c3cc(C(=O)O)ccc32)CC1	
		> 5000 nM	O=C(Cn1c(-c2ccccc2)c(C2CCCC2)c2ccc(C(=O)O)cc21)NCC1CC1	
1800 nM	69 nM		COc1ccc(-c2c(C3CCCCC3)c3ccc(C(=O)O)cc3n2CC(=O)N(C)C)cn1	
	13 nM	200 nM	CN(C)C1CCN(C(=O)Cn2c(-c3ccc(Cl)cc3)c(C3CCCCC3)c3ccc(C(=O)O)cc32)C1 (configuration not stated)	
